Results from different studies.
Values after ≈ are worked out from the molar mass of the structure shown.

SMILES	target or system	assay	system	setting	quantity	result
C#Cc1ccc2c(c1)C(c1ccccn1)=NCc1c(-c3cnco3)ncn1-2.Cl	–	–	water	10 min, 37 °C	kinetic solubility	2400 µg/mL
CCN(CC)CCO[C@H]1CC[C@@]2(C)C(=CC[C@@H]3[C@@H]2CC[C@]2(C)C(=O)CC[C@@H]32)C1	MA104	cell growth or viability, MTS	–	24 h	CC50	219 µM
CC1(C)CC(NC(=O)C(=O)Nc2ccc(Cl)cc2)CC(C)(C)N1	Cf2Th-CCR5	cell growth or viability, MTS	–	48 h	CC50	> 100 µM
N[C@@H]1C[C@H]1c1ccccc1 (racemic)	Cytochrome P450 2A6 (CYP2A6, Homo sapiens, UniProt P11509)	enzyme activity, inhibitor, fluorescence	–	–	IC50	0.49 µM
CC[C@@H]1CN2CCc3c([nH]c4cccc(OC)c34)[C@H]2C[C@@H]1/C(=C\OC)C(=O)OC	dog Hepatocyte	metabolic stability	hepatocytes	–	half-life	> 2 h
CC[C@H](C)[C@H](NC(=O)[C@H](CCCNC(=N)N)NC(=O)[C@H](CCC(=O)O)NC(C)=O)C(=O)N[C@H]1CSSC[C@@H](C(=O)N[C@H](C(N)=O)[C@@H](C)O)NC(=O)[C@H](CCCNC(=N)N)NC(=O)[C@H](Cc2c[nH]cn2)NC(=O)[C@H](Cc2cccc3ccccc23)NC(=O)CNC(=O)[C@H](Cc2c[nH]c3ccccc23)NC(=O)[C@H](CC(=O)O)NC(=O)[C@H](CCC(N)=O)NC(=O)[C@H](Cc2c[nH]c3ccccc23)NC(=O)[C@H](C(C)C)NC1=O	–	–	PBS	pH 7.4	solubility	380 µg/mL (≈ 188 µM)
Cc1ncc(C)n2nc(/C=C/c3nc(N4CCCC4)cc(N4CCOCC4)n3)nc12	–	–	male beagle dog, plasma	oral, 0.3 mg/kg	bioavailability	42%
CC[C@H](C)[C@H](NC(C)=O)C(=O)N[C@H]1CSSC[C@@H](C(=O)N[C@H](C(N)=O)[C@@H](C)O)NC(=O)[C@H](CCCNC(=N)N)NC(=O)[C@H](Cc2c[nH]cn2)NC(=O)[C@@](C)(CC)NC(=O)CNC(=O)[C@H](Cc2c[nH]c3ccccc23)NC(=O)[C@H](CC(=O)O)NC(=O)[C@H](CCC(N)=O)NC(=O)[C@H](Cc2c[nH]c3ccccc23)NC(=O)[C@H](C(C)C)NC1=O	–	–	PBS	pH 7.4	solubility	3600 µg/mL (≈ 2190 µM)
COc1ccc2[nH]cc(CCN(C)C)c2c1	–	potentiometric	water	–	pKa	9.1
